Legend:
HepG2 [1] = assay: Cytotoxicity against human HepG2 cells assessed as growth inhibition at 1 x 10 '-5 M after 24 hrs by MTT assay; format: functional; conditions: HepG2, 24 h, read-out: GI
How it was run: (§1)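 MTT screen at a single concentration of 1 × 10⁻⁵ M, 24 h exposure. Seeding was 5 × 10³ cells/well in RPMI-1640 with 2 mM glutamine. Vehicle was 0.1% final DMSO. MTT was added for 4 h at 37 °C, formazan dissolved in DMSO/glycine buffer (pH 10.5), and A570 read. Percent growth inhibition was calculated against vehicle-treated cells; triplicate, mean of three independent experiments.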

NCI-H522 [2] = assay: Cytotoxicity against human NCI-H522 cells assessed as growth inhibition at 1 x 10 '-5 M after 24 hrs by MTT assay; format: functional; conditions: NCI-H522, 24 h, read-out: GI; how it was run: as §1
PA-1 [3] = assay: Cytotoxicity against human PA1 cells assessed as growth inhibition at 1 x 10 '-5 M after 24 hrs by MTT assay; format: functional; conditions: PA-1, 24 h, read-out: GI; how it was run: as §1
HCT-15 [4] = assay: Cytotoxicity against human HCT15 cells assessed as growth inhibition at 1 x 10 '-5 M after 24 hrs by MTT assay; format: functional; conditions: HCT-15, 24 h, read-out: GI; how it was run: as §1
Rattus norvegicus = assay: Antiinflammatory activity in Charles Foster albino rat assessed as inhibition of carrageenan-induced paw edema at 50 mg/kg, po administered 30 mins before carrageenan challenge measured after 1 to 3 hrs by plethysmometer analysis; format: functional
How it was run: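 Rats of both sexes (120–160 g; pregnant females excluded), five per group, were dosed orally at 50 mg/kg. After 30 min, 0.20 mL of freshly prepared 1% carrageenan in 0.9% NaCl was injected into the plantar aponeurosis of the hind paw. Paw volume was read by water plethysmometer before and 1–3 h later. Percent inhibition was taken against a carrageenan-only control group of five rats.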

T47D [5] = assay: Cytotoxicity against human T47D cells assessed as growth inhibition at 1 x 10 '-5 M after 24 hrs by MTT assay; format: functional; conditions: read-out: GI; how it was run: as §1
HepG2 [6] = assay: Cytotoxicity against human HepG2 cells after 24 hrs by MTT assay; format: functional, cell-based; conditions: HepG2, 24 h
How it was run: (§2)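 Cell lines came from NCCS Pune and were grown in RPMI-1640 with 2 mM glutamine, pH 7.4. Cells were seeded at 5 × 10³ per well and exposed to serial dilutions in DMSO for 24 h, with 0.1% final DMSO as vehicle control. MTT (5 mg/ml) was added for 4 h at 37 °C. Formazan was dissolved in DMSO plus Sorensen glycine buffer (pH 10.5) and read at 570 nm. IC50 came from % inhibition versus vehicle; triplicate, mean ± SD of three experiments.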

NCI-H522 [7] = assay: Cytotoxicity against human NCI-H522 cells after 24 hrs by MTT assay; format: functional, cell-based; conditions: NCI-H522, 24 h; how it was run: as §2
T47D [8] = assay: Cytotoxicity against human T47D cells after 24 hrs by MTT assay; format: functional, cell-based; how it was run: as §2
HCT-15 [9] = assay: Cytotoxicity against human HCT15 cells after 24 hrs by MTT assay; format: functional, cell-based; conditions: HCT-15, 24 h; how it was run: as §2
PA-1 [10] = assay: Cytotoxicity against human PA1 cells after 24 hrs by MTT assay; format: functional, cell-based; conditions: PA-1, 24 h; how it was run: as §2
COS-1 = assay: Cytotoxicity against african green monkey COS1 cells after 24 hrs by MTT assay; format: cell-based; conditions: Chlorocebus aethiops, COS-1, 24 h

Row | Compound | inhibition of growth at 10 µM (HepG2 [1]) [%] | inhibition of growth at 10 µM (NCI-H522 [2]) [%] | inhibition of growth at 10 µM (PA-1 [3]) [%] | inhibition of growth at 10 µM (HCT-15 [4]) [%] | inhibition in vivo at 50 mg/kg (Rattus norvegicus) [%] | inhibition of growth at 10 µM (T47D [5]) [%] | IC50 (HepG2 [6]) [µM] | IC50 (NCI-H522 [7]) [µM] | IC50 (T47D [8]) [µM] | IC50 (HCT-15 [9]) [µM] | IC50 (PA-1 [10]) [µM] | IC50 (COS-1) [µM]
1 | N=C(NCc1cccnc1)c1ccncc1 | 20 | 7 | 21 | 22 | 0 | 22 |  |  |  |  |  | 
2 | N=C(Nc1ccc(-c2ccc(NC(=N)c3cnccn3)cc2)cc1)c1cnccn1 | 37 | 43 | 43 | 45 | 31 | 14 | 20.3 | 14.1 | 62.4 | 11.9 | 17.1 | 100
3 | N=C(NCCCCNC(=N)c1ccccn1)c1ccccn1 | 26 | 38 | 27 | 5 | 14 | 29 |  |  |  |  |  | 
4 | O=c1[nH]cc(F)c(=O)[nH]1 [FLUOROURACIL] | 32 | 13 | 22 | 19 |  | 15 | 29.9 | 56.8 | 51.8 | 45 | 39.5 | 110
5 | N=C(NCc1cccnc1)c1cnccn1 | 26 | 11 | 23 | 3 | 18 | 23 |  |  |  |  |  | 
6 | N=C(Nc1ccc(-c2ccc(NC(=N)c3ccncc3)cc2)cc1)c1ccncc1 | 48 | 36 | 7 | 3 | 15 | 12 | 11.9 | 13.4 | 34.1 | 124 | 42.5 | 50
7 | N=C(NCCCCNC(=N)c1cnccn1)c1cnccn1 | 17 | 5 | 15 | 9 | 37 | 19 |  |  |  |  |  | 
8 | N=C(Nc1ccc(-c2ccc(NC(=N)c3ccccn3)cc2)cc1)c1ccccn1 | 23 | 32 | 37 | 16 | 26 | 2 |  |  |  |  |  | 
9 | C[C@@H]1C[C@@H]([C@H](O)CC2CC(=O)NC(=O)C2)C(=O)[C@@H](C)C1 [CYCLOHEXIMIDE] | 18 | 9 | 34 | 16 |  | 11 | 57.1 | 60.1 | 65.1 | 54.1 | 40.6 | 128
10 | N=C(NCCCCNC(=N)c1ccncc1)c1ccncc1 | 50 | 20 | 10 | 5 | 15 | 27 | 11.2 | 36.6 | 43 | 87.8 | 49.2 | 246
11 | N=C(NCCN1CCOCC1)c1cnccn1 | 52 | 35 | 51 | 6 | 15 | 13 | 9.4 | 18.2 | 55.4 | 78.3 | 13.6 | 173
12 | N=C(NCCCN1CCN(CCCNC(=N)c2cnccn2)CC1)c1cnccn1 | 22 | 15 | 26 | 12 | 27 | 28 |  |  |  |  |  | 
13 | N=C(NCCCN1CCN(CCCNC(=N)c2ccccn2)CC1)c1ccccn1 | 34 | 39 | 31 | 31 | 38 | 39 | 20.8 | 22 | 22.5 | 25.1 | 39.7 | 203
14 | N=C(NCCN1CCOCC1)c1ccccn1 | 40 | 31 | 43 | 12 | 0 | 21 |  |  |  |  |  | 
15 | N=C(NCCCN1CCN(CCCNC(=N)c2ccncc2)CC1)c1ccncc1 | 6 | 31 | 13 | 9 | 31 | 2 |  |  |  |  |  | 
16 | CC(C)Cc1ccc(C(C)C(=O)O)cc1 (stereo not drawn) [IBUPROFEN] |  |  |  |  | 39 |  |  |  |  |  |  | 
17 | N=C(NCCN1CCNCC1)c1ccccn1 | 27 | 8 | 40 | 24 | 11 | 14 |  |  |  |  |  | 
18 | N=C(NCc1cccnc1)c1ccccn1 | 42 | 9 | 36 | 23 | 10 | 23 |  |  |  |  |  | 
19 | N=C(NCCN1CCNCC1)c1ccncc1 | 10 | 17 | 46 | 13 | 0 | 6 | 191 | 35.3 | 184 | 35.4 | 19.3 | 147
20 | O=P1(N(CCCl)CCCl)NCCCO1 (stereo not drawn) [CYCLOPHOSPHAMIDE ANHYDROUS] | 18 | 11 | 12 | 4 |  | 9 | 55.3 | 67.9 | 70.1 | 74.3 | 64.1 | 125
21 | N=C(NCCN1CCNCC1)c1cnccn1 | 23 | 9 | 36 | 28 | 20 | 22 |  |  |  |  |  | 
22 | N=C(NCCN1CCOCC1)c1ccncc1 | 9 | 11 | 43 | 17 | 28 | 12 |  |  |  |  |  | 

— ChEMBL document CHEMBL2311276, “Synthesis of amidine and bis amidine derivatives and their evaluation for anti-inflammatory and anticancer activity” (Eur J Med Chem, 2013)
